Experiments:
[1] = target: Phosphatidylinositol 4,5-bisphosphate 3-kinase catalytic subunit alpha isoform (Bos taurus, UniProt P32871); assay: Inhibition of GST-tagged bovine PI3K p110-alpha by SPA
Procedure, shortened: (§1)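 Radiometric SPA. Enzyme and compound (in DMSO) in 20 mM Tris-HCl pH 7.4, 160 mM NaCl, 2 mM DTT, 30 mM MgCl2, 0.4 mM EDTA, 0.4 mM EGTA. Stopped with wheat germ agglutinin-coated SPA beads in PBS, then centrifuged. IC50 is the mean of at least two determinations.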

A375 (human) = assay: Antiproliferative activity against human A375 cells after 46 hrs; conditions: A375, 46 h
[2] = target: Phosphatidylinositol 4-phosphate 3-kinase C2 domain-containing subunit beta (Homo sapiens, UniProt O00750); assay: Inhibition of Glu-tagged PI3K C2-beta by SPA
Chain of Phosphatidylinositol 4-phosphate 3-kinase C2 domain-containing subunit beta (O00750 whole entry, the tested form may be a part, canonical isoform): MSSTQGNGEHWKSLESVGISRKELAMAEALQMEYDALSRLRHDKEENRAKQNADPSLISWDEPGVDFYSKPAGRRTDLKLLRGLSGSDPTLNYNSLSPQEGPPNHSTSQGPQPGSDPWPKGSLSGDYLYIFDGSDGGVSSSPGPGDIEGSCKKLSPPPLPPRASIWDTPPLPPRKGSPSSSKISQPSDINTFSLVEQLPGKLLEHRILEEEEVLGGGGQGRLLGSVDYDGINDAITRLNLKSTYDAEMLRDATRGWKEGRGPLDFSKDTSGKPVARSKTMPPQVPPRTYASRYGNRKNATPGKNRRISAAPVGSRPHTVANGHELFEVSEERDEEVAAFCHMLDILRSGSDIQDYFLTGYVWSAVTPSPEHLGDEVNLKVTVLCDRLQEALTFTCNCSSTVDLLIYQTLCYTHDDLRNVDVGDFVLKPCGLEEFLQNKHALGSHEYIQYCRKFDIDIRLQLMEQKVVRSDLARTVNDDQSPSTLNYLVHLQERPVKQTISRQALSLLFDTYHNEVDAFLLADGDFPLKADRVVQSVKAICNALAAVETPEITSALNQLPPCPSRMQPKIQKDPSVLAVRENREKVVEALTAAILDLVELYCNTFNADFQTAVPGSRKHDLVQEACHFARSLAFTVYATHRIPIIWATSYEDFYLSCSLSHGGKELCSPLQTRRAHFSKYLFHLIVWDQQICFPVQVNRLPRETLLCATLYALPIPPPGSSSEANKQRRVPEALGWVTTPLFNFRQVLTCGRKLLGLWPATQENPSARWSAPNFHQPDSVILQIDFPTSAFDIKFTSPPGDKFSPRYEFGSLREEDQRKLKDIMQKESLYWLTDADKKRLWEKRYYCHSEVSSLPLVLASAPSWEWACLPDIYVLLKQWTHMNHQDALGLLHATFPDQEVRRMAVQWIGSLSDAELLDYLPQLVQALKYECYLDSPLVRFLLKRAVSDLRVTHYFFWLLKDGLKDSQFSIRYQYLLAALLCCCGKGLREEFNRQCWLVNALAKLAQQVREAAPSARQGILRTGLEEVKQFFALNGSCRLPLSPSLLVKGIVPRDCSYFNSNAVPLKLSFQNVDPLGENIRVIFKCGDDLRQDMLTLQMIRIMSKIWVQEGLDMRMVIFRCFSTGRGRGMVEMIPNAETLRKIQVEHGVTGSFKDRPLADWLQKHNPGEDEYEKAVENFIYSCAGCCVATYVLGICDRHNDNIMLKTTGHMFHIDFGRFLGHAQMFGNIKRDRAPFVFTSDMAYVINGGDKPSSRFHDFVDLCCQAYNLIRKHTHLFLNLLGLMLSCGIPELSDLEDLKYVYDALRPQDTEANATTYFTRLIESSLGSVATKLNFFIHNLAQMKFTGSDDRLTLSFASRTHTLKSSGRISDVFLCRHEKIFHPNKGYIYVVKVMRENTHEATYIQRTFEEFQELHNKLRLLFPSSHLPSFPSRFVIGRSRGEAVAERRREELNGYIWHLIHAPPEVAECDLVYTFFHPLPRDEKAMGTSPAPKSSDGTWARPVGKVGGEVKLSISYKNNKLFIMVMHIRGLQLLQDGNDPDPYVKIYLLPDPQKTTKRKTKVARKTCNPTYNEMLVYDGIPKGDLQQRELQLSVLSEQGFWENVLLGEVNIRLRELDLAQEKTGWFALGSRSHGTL
Procedure, shortened: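 SPA as for the class I isoforms, but the PI3K C2β buffer is 20 mM Tris-HCl pH 7.4, 160 mM NaCl, 2 mM DTT, 5 mM MgCl2, 15 mM CaCl2, 0.4 mM EDTA. Run 120 min at room temperature. Captured on WGA-coated SPA beads. IC50 is the mean of at least two determinations.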

[3] = Half life in ip dosed mouse; type: ADME, organism-based; conditions: in vivo
Procedure, shortened: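 Mice dosed intraperitoneally. Plasma half-life determined by HPLC/MS/MS.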

[4] = target: Phosphatidylinositol 4,5-bisphosphate 3-kinase catalytic subunit beta isoform (Homo sapiens, UniProt P42338); assay: Inhibition of GST-tagged human PI3K p110-beta by SPA; procedure, shortened: as §1
Chain of Phosphatidylinositol 4,5-bisphosphate 3-kinase catalytic subunit beta isoform (P42338 whole entry, canonical isoform): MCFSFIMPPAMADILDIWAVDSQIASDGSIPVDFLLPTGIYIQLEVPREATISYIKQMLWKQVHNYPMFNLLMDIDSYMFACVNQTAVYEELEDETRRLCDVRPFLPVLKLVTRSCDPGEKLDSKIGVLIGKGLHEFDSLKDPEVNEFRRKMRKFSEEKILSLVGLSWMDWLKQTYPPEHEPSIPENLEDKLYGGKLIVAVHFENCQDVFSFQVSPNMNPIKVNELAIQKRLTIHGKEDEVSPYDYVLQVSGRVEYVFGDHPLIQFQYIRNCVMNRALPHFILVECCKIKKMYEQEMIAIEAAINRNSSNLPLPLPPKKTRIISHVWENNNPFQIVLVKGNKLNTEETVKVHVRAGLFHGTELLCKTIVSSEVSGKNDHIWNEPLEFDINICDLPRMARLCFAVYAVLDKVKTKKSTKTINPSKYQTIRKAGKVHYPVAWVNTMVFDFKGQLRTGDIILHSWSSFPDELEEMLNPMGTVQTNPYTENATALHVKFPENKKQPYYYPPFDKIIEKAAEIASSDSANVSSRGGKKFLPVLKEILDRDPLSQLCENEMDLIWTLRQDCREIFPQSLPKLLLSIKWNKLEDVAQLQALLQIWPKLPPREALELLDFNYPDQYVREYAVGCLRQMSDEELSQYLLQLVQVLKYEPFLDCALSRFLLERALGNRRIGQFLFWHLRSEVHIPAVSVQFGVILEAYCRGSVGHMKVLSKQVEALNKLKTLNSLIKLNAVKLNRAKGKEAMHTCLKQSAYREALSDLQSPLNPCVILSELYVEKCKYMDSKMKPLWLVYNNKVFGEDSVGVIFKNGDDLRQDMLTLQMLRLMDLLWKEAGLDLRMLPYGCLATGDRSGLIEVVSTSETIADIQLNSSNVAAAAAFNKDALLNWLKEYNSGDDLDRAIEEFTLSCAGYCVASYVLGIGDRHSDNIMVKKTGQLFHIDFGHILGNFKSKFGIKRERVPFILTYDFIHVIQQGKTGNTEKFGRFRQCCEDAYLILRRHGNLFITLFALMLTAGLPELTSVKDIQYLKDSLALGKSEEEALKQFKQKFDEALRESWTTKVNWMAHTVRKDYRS

[5] = target: Phosphatidylinositol 4,5-bisphosphate 3-kinase catalytic subunit gamma isoform (Homo sapiens, UniProt P48736); assay: Inhibition of His-tagged PI3K p110gamma by SPA; procedure, shortened: as §1
Chain of Phosphatidylinositol 4,5-bisphosphate 3-kinase catalytic subunit gamma isoform (P48736 whole entry, canonical isoform): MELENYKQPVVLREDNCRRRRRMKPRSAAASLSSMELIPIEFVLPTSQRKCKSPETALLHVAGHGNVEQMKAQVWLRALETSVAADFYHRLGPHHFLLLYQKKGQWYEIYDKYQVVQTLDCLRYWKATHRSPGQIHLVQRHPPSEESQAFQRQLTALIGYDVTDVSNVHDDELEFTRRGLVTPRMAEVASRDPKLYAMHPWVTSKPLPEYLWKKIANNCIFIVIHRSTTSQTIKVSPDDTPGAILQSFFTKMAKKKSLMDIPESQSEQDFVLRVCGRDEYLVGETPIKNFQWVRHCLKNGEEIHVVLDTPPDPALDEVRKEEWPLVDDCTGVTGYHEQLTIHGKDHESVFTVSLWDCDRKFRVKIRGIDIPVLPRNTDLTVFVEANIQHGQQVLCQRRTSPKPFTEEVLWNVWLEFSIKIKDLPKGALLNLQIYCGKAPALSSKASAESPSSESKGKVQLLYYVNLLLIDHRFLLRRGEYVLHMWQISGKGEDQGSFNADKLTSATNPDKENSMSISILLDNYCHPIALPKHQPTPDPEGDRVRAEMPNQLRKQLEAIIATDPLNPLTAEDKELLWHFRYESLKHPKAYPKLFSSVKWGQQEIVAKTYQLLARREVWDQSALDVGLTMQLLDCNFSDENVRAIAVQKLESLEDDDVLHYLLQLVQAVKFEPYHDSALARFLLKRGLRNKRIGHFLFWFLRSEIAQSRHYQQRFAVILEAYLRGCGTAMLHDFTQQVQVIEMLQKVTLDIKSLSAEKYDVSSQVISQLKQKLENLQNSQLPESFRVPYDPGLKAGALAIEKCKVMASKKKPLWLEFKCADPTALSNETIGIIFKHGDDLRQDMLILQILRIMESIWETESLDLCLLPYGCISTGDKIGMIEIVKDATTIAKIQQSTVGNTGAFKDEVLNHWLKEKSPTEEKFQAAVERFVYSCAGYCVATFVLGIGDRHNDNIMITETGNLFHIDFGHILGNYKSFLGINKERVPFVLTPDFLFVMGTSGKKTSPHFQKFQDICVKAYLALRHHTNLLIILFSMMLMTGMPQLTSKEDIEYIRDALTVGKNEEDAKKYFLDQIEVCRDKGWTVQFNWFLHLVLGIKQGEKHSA

HeLa [6] = assay: Antiproliferative activity against human HeLa cells after 46 hrs; type: functional, cell-based
Procedure, shortened: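 Serum-induced proliferation. Compound (1 µL) spotted into wells, then 1×10^4 cells added. After 46 h incubation, Alamar Blue added; fluorescence read 2 h later at ex 544/em 590 nm.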

HeLa [7] = assay: Suppression of tumor growth in BALB/c nu/nu mouse implanted with human HeLa cells at 25 mg/kg, ip after 2 weeks relative to control; type: functional; conditions: route intraperitoneal
Procedure, shortened: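 HeLa xenografts in nude mice, five animals per group. Dosing began when tumours reached about 100 mm³. 25 mg/kg (as free base) given ip once daily for 2 weeks, suspended in 20% hydroxypropyl-β-cyclodextrin/saline; the vehicle group served as control. Tumour volume = 1/2 × (short diameter)² × (long diameter).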

Chain of Phosphatidylinositol 4,5-bisphosphate 3-kinase catalytic subunit alpha isoform (P32871 whole entry, canonical isoform): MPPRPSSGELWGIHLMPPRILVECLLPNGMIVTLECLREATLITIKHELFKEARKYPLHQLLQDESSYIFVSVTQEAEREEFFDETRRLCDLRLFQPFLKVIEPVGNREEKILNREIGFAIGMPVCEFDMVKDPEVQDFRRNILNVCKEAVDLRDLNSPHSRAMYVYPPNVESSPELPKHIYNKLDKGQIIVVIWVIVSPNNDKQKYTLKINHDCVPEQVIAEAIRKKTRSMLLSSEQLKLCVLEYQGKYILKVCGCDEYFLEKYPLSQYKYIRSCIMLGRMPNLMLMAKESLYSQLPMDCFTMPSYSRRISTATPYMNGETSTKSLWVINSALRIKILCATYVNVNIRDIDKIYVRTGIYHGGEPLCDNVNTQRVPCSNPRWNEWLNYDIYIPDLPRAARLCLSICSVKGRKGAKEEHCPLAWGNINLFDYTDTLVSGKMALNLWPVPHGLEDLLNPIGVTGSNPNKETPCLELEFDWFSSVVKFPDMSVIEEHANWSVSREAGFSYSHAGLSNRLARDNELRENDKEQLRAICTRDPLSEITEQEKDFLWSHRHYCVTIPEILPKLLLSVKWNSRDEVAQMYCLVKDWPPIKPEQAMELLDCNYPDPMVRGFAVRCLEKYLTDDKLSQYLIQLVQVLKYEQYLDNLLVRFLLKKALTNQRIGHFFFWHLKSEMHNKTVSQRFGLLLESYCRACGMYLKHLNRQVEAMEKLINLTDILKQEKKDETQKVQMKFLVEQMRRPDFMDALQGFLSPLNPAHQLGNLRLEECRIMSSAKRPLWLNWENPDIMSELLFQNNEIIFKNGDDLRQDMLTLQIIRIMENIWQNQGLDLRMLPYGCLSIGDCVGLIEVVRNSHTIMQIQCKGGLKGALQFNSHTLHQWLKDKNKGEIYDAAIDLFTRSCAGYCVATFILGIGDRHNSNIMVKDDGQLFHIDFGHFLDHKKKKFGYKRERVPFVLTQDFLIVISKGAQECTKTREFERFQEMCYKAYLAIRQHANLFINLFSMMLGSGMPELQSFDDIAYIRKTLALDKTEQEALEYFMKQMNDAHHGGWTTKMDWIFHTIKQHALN

Compound | IC50 [1] [nM] | IC50 (A375 (human)) [nM] | further results
Cc1ccc([N+](=O)[O-])cc1Sc1nc(-c2cnc3ccc(Cl)cn23)cs1 | 82 | 3370 | 
Cc1ccc([N+](=O)[O-])cc1S(=O)(=O)n1ccc(-c2c(C)nc3ccc(Cl)cn23)n1 | 2.8 | 830 | 
Cc1ccc([N+](=O)[O-])cc1[S+]([O-])c1nc(-c2cnc3ccc(Cl)cn23)cs1 (centres undefined) | 31 | 270 | 
Cc1ccc([N+](=O)[O-])cc1S(=O)(=O)n1ccc(-c2cnc3ccc(Br)cn23)n1 | 1.8 | 170 | 
O=[N+]([O-])c1ccc(CO)c([S+]([O-])c2nc(-c3cnc4ccc(Cl)cn34)cs2)c1 (centres undefined) | 20 | 19000 | 
Cc1nc2ccc(Cl)cn2c1-c1ccn(S(=O)(=O)c2ccc(F)cc2)n1 | 760 |  | 
O=c1cc(N2CCOCC2)oc2c(-c3ccccc3)cccc12 [LY-294002] |  | 8400 | IC50 [2]: 2100 nM
Cc1nc2ccccn2c1-c1ccn(S(=O)(=O)c2ccc(F)cc2)n1 | 670 | 23000 | 
Cc1nc2ccc(Cl)cn2c1-c1ccn(S(=O)(=O)c2cccc([N+](=O)[O-])c2)n1 | 280 |  | 
Cc1ccc([N+](=O)[O-])cc1S(=O)(=O)n1ccc(-c2cnc3ccc(Cl)cn23)c1 | 100 | 12000 | 
Cc1ccc([N+](=O)[O-])cc1S(=O)(=O)c1nc(-c2cnc3ccc(Cl)cn23)cs1.Cl | 2.8 | 140 | half-life [3]: 156 min; IC50 [2]: 100 nM; IC50 [4]: 170 nM; IC50 [5]: 230 nM; IC50 (HeLa [6]): 210 nM; Activity (HeLa [7]): 37%
Cc1ccc([N+](=O)[O-])cc1S(=O)(=O)n1ccc(-c2c(C)nc3ccc(Br)cn23)n1 | 3.1 | 730 | 
Cc1nc2ccc(Cl)cn2c1-c1ccn(S(=O)(=O)c2ccc([N+](=O)[O-])cc2)n1 | > 30000 |  | 

— ChEMBL document CHEMBL1144502, “Synthesis and biological evaluation of imidazo[1,2-a]pyridine derivatives as novel PI3 kinase p110alpha inhibitors” (Bioorg Med Chem, 2007)
